# ARFGAP1 inh: inhibitors of rat ARFGAP1 GAP activity, primary screen, biochemical, fluorescence polarization, GDP tracer; AID 651572, 2012; inhibition, % at 16.5 µM; Arfgap1-stimulated ARF1 GTP hydrolysis, GDP FP detection; actives 0.26% (n = 360,000); ADP-ribosylation factor GTPase-activating protein 1 (Rattus norvegicus), Q62848;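 active = inhibition above a per-plate limit, mean inhibition of low control wells plus 3 SD, cut at about 25% in these data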
#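 Repeats: one replicate per compound; assay system: rat Arfgap1 catalytic domain, aa 1-136; times: enzyme reaction 120 min at 25 °C after 20 min preincubation; detection: FP of antibody-bound GDP Alexa 633 tracer, ex 620/em 688 nm; benchmarks: high control wells lacking Arfgap1, low control full reaction with DMSO; reagent: human ARF1(Δ1-17)-GTP substrate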
# ASAP1 GAP inh: inhibitors of human ASAP1 ArfGAP activity, primary screen, biochemical, fluorescence polarization | Arf-GAP with SH3 domain, ANK repeat and PH domain-containing protein 1 (Homo sapiens), … | ASAP1-stimulated ARF1 GTP hydrolysis, GDP FP detection | inhibition, % at 16.5 µM | actives 0.19% (n = 360,000); in the data active = inhibition above about 25%
# Target sequence (Q9ULH1 325-724 limits assumed): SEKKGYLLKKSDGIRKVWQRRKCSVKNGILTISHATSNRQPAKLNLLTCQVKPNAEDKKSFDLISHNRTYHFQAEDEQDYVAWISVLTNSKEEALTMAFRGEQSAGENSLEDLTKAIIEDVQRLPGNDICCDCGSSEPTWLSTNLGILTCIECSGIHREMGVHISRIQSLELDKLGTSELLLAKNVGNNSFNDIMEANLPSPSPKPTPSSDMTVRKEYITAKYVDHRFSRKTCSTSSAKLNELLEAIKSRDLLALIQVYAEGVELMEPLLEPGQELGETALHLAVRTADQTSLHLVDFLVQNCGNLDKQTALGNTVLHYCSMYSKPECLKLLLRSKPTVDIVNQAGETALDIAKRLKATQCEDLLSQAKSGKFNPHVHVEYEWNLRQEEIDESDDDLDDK
# Tn6 DDE FP: inhibitors of Tn6 peptide binding to fibrin DD(E), primary screen, biochemical, fluorescence polarization, human fibrin, Tn6 probe | Fibrin DD(E) TRITC-Tn6 fluorescence polarization displacement | actives 0.21% (n = 370,000) | inhibition, % at 8.3 µM | AID 720509, 2013;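 active = inhibition above a per-campaign cutoff: mean of compounds within control limits plus 3 SD, cut at about 15% in these data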
# DDE Tn7 FP inh: inhibitors of Tn7 peptide binding to fibrin DD(E), primary screen, biochemical, fluorescence polarization, human fibrin, Tn7 probe | actives 0.13% (n = 370,000) | FP displacement of FITC-Tn7 peptide from fibrin DD(E); 0% = median of compound wells per plate | Fibrinogen beta chain (Homo sapiens), P02675 | inhibition, % at 8.3 µM;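 active = inhibition above the mean of compounds falling within the control limits plus 3 SD of them, cut at about 14% in these data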
#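 Assay system: Human fibrin DD(E) protein | Medium: Tris buffer with calcium and detergent, pH 7.8 | Reagent: 0.1 µM fluorescent Tn7 | Compound dosing: Single point at 8.3 µM | Times: 10 min preincubation, 3 h with tracer, room temperature | Detection: Fluorescence polarization of the labelled Tn7 tracer | Controls: Aha-Tn7 high control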
# A number is an active result; i = inactive; nt = no result shown; + = active, no number. Most compounds without a hit are left out; they make up all but 0.74% or so of the library.
SMILES,ARFGAP1 inh,ASAP1 GAP inh,Tn6 DDE FP,DDE Tn7 FP inh
CC(COc1ccc(C(F)(F)F)cc1)CN1CCC(C(O)(c2ccccc2)c2ccccc2)CC1 (stereo unspecified),nt,nt,i,i
COc1cccc(N=Cc2c[nH][nH]c2=O)c1,i,i,i,i
CCN1C(=O)CC(N2CCC(C(=O)N3CCOCC3)CC2)C1=O (stereo unspecified),i,i,i,16
O[C@H](COc1cccc(C(F)(F)F)c1)CN1CCC(C(O)(c2ccccc2)c2ccccc2)CC1,nt,nt,i,i
CN(C)S(=O)(=O)c1cccc(C(=O)N/N=C\c2ccnc3ccccc23)c1,nt,nt,i,i
O=C(NCCS(=O)(=O)N1CCN(c2ccccc2)CC1)c1cccs1,i,i,i,i
CCN1CCN(Cc2ccc(NC(=O)c3cc(NC(=O)c4cc(-c5ccc(OC)cc5)n[nH]4)cc(OC)c3)cc2C(F)(F)F)CC1,31,26,i,i
COc1ccc(C2SCC(C(=O)O)N2C(C)=O)cc1OC (stereo unspecified),27,i,i,i
C#CCNC(=O)C[C@H]1C[C@@]2(C(=O)OC)C(=C[C@H](COCc3ccccc3)O[C@@H]2C)N(Cc2cccc3ccccc23)C1=O,nt,nt,i,i
Cc1ccc(-c2csc3ncn(Cc4ccc(C(=O)O)cc4)c(=O)c23)cc1C,i,i,i,i
COc1cccc2c1C(=O)c1c(O)c3c(c(O)c1C2=O)C[C@@](O)(C(=O)CO)C[C@@H]3OC1CC(N)C(O)C(C)O1 (stereo partly specified),i,i,+,i
O=C(/C=C/c1cccnc1)c1ccc(NC(=O)c2cccc(Br)c2)cc1,i,26,i,i
COc1ccc(NC(=O)c2ccc(NC(=O)C(C)C)cc2)c([N+](=O)[O-])c1,i,i,i,i
C=CCN(CC#CC1=CCCCC1)Cc1ccc(OC)cc1OC,nt,nt,i,i
O=C1CCC[C@H]2C[C@H](NCc3ccc(F)cc3F)CC[C@]23CCCN13,nt,nt,i,i
CNC(=O)COC(=O)c1ccc([N+](=O)[O-])cc1Cl,i,i,i,i
CCOP(=O)(CC(C(C)=O)C(O)c1ccccc1)OCC (stereo unspecified),i,i,i,14
CC(=O)[C@@]1(O)Cc2c(O)c3c(c(O)c2[C@H](O[C@H]2C[C@H](N)[C@H](O)[C@H](C)O2)C1)C(=O)c1ccccc1C3=O,i,i,198,51
COc1ccc(-c2cc(C#N)nc(N3CCNCC3)n2)cc1,75,53,i,i
CCOC(=O)N1CCN(C2=C(NS(=O)(=O)c3ccccc3)C(=O)c3ccccc3C2=O)CC1,33,29,i,i
CCCOc1ccc(N2C(=O)CC(N3CCN(C(=O)c4ccco4)CC3)C2=O)cc1 (stereo unspecified),i,i,17,i
COc1cccc2c1C(=O)c1c(O)c3c(c(O)c1C2=O)C[C@@](O)(C(=O)CO)C[C@@H]3O[C@H]1C[C@H](N)[C@H](O)[C@H](C)O1,i,i,+,19
Cc1ccc(C(=O)NCc2nnc(SCC(=O)Nc3sc4c(c3C#N)CCCC4)n2C)cc1,25,i,i,i
CCCC(=O)NCc1ccc2c(c1)cc(C)n2C,33,i,i,i
CCN1C(=O)c2cccc3c(N)ccc(c23)C1=O,i,i,i,32
COc1ccc2c(c1)c(=O)oc1cc(OCC(=O)N3CCCC(C)C3)ccc12 (stereo unspecified),43,41,i,i
Cc1ccc(NC2=C/C(=N/S(=O)(=O)c3cccs3)c3ccccc3C2=O)cc1,i,33,i,i
O=C(Cc1ccccc1)N/N=C/c1cc(Br)c(Br)o1,i,27,i,i
C[C@H](CO)N1C[C@H](C)[C@@H](CN(C)Cc2ccc(Cl)c(Cl)c2)Oc2c(NS(=O)(=O)c3ccc(F)cc3)cccc2C1=O,i,31,i,i
CC(=O)N1CCN(c2ccc(NC(=O)c3cc4ccccc4o3)cc2)CC1,i,i,i,i

# Source: PubChem
